We go through 17 compounds from ChEMBL document CHEMBL1134674, “Acetylcholinesterase inhibitors: SAR and kinetic studies on omega-[N-methyl-N-(3-alkylcarbamoyloxyphenyl)methyl]aminoalkoxyaryl derivatives” (J Med Chem, 2001).

In data set [1] the target is Acetylcholinesterase (Homo sapiens, UniProt P22303). Kind of data set: In vitro inhibition of human erythrocyte Acetylcholinesterase.
Data set [2] deals with Cholinesterase (Homo sapiens, UniProt P06276). Kind of data set: In vitro inhibition of human serum Butyrylcholinesterase.
Data set [3] in a line: Compound was evaluated for equilibrium constant. The data set is classed as ADME. The procedure, abridged:
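Stopped-time carbamoylation assay with human erythrocyte AChE and inhibitor at five concentrations in pH 8.0 assay buffer at 37 °C. After a few minutes, residual ATCh hydrolysis was read at 412 nm against a parallel no-inhibitor control. Fit R = R0·exp(−kobs·t) + R∞ gave kobs; KC came from the slope/intercept ratio of double-reciprocal kobs versus [I] plots.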

Data set [4] is described as follows: Compound was evaluated for rate constant (K3). The data set is classed as ADME.
The nature of data set [5]: Compound was evaluated for rate constant (K5). The data set is classed as ADME.

SMILES strings stand for the structures.

Chain of Acetylcholinesterase (P22303 whole entry): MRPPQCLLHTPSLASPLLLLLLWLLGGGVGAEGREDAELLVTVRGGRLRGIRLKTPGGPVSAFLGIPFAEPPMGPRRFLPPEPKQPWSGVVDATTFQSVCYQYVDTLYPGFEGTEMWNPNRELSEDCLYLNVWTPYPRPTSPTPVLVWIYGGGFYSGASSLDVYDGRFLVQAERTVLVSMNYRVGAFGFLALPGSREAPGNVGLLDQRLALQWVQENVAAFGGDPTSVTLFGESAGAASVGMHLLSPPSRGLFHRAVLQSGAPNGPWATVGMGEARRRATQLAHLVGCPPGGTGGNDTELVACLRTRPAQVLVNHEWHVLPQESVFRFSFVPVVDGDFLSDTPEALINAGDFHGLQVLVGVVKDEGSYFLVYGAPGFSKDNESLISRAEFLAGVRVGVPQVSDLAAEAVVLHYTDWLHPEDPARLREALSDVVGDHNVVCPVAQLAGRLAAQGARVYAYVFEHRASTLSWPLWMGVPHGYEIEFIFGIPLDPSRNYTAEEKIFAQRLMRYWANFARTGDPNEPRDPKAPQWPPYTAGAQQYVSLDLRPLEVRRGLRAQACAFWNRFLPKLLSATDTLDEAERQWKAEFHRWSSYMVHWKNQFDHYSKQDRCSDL
Chain of Cholinesterase (P06276 whole entry): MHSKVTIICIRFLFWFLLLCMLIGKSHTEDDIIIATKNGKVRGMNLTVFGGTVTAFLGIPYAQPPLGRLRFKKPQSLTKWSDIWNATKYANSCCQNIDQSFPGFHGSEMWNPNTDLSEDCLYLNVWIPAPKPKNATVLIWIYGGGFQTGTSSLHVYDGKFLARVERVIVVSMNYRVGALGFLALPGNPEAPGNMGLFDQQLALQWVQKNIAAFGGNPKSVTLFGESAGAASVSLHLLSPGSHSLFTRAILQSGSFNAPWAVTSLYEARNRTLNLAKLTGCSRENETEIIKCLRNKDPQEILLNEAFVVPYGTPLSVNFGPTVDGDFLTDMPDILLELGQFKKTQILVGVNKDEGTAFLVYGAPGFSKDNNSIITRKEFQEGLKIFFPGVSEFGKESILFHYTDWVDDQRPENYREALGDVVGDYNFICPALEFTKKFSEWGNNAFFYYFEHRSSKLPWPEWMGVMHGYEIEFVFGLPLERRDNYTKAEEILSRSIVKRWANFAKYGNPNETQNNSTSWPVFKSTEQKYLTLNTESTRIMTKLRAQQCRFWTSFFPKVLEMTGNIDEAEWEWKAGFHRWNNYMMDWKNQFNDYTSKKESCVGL

For the compound `CNC(=O)Oc1cccc(CN(C)CCCCCCCCCCOc2ccc3c(=O)c4ccccc4oc3c2)c1`, the concentration for half-maximal inhibition (IC50) (commonly the point on the concentration scale where inhibition reaches its midpoint) came out at 21.8 nM in data set [1] and 31.6 nM in data set [2].

Turning to `CN(CCCOc1ccc2c(=O)c3ccccc3oc2c1)Cc1cccc(OC(=O)NCCCCCCN2CCOCC2)c1`, the half-maximal inhibitory concentration (IC50) in data set [1] came to 21.1 nM; in data set [2], 7.5 nM.

For `CNC(=O)Oc1ccc2c(c1)CN(CCCOc1ccc3c(=O)c4ccccc4oc3c1)CC2`, the values for the half-inhibitory concentration (IC50) in data set [1] and in data set [2] were 12.4 nM and 34.1 nM, respectively.

For the compound `CNC(=O)Oc1cccc(CN(C)CCCOc2ccc3ccccc3c2)c1`, the IC50 worked out at 82.6 nM in data set [1] and 205 nM in data set [2].

On to `CNC(=O)Oc1cccc(CN(C)CCCCCCCCOc2ccc3c(=O)c4ccccc4oc3c2)c1`, for which the IC50 in data set [1] worked out at 6.8 nM; in data set [2], 25.2 nM.

As to `CN(CCCOc1ccc2c(=O)c3ccccc3oc2c1)Cc1cccc(OC(=O)NCCCCCCCN2CCOCC2)c1`, the Kc in data set [3] is 27.2 nM. The compound also registered a K3 in data set [4] of 0.11 min⁻¹. Moreover, the IC50 in data set [1] turned out to be 26.2 nM; in data set [2], 4.9 nM.

Regarding `CN(CCCOc1ccc2c(=O)c3ccccc3oc2c1)Cc1cccc(OC(=O)NCCCCCCCCN2CCOCC2)c1`, the 50% inhibitory concentration (IC50) in data set [1] came out at 27.4 nM; in data set [2], 3.9 nM.

`CNC(=O)Oc1cccc(CN(C)CCCOc2ccc(-c3ccccc3)cc2)c1`: the IC50 in data set [1] amounted to 54.6 nM; in data set [2], 42.6 nM.

On to `CNC(=O)Oc1cccc(CN(C)CCCOc2ccc(C(=O)c3ccccc3)cc2)c1`, for which the half-maximal inhibitory concentration (IC50) in data set [1] is 5.4 nM; in data set [2] it was 24.5 nM.

`CNC(=O)Oc1cccc(CN(C)CCCCCCCCCOc2ccc3c(=O)c4ccccc4oc3c2)c1`: the IC50 came out at 11.7 nM in data set [1] and 48.3 nM in data set [2].

In turn, `CNC(=O)Oc1cccc(CN(C)CCCOc2cccc(Cc3ccccc3)c2)c1` returned an IC50 in data set [2] of 22.1 nM.

Take `CNC(=O)Oc1cccc(CN(C)CC#CCOc2ccc3c(=O)c4ccccc4oc3c2)c1`: the IC50 in data set [1] amounted to 210 nM; in data set [2], 529 nM.

With `CN(CCCOc1ccc2c(=O)c3ccccc3oc2c1)Cc1cccc(OC(=O)NCCCCCCCCCN2CCOCC2)c1`, the half-maximal inhibitory concentration (IC50) in data set [1] worked out at 29.3 nM. This counts as double-digit nanomolar.

Consider `CNC(=O)Oc1cccc(CN(C)CCCCCCCOc2ccc3c(=O)c4ccccc4oc3c2)c1`, for which the half-inhibitory concentration (IC50) in data set [1] was 0.32 nM; in data set [2], 16.5 nM.

As to `CNC(=O)Oc1cccc(CN(C)CCCOc2ccccc2)c1`, the results for the 50% inhibitory concentration (IC50) in data set [1] and in data set [2] were 79.6 nM and 24.8 nM, respectively.

As to `CNC(=O)Oc1ccc2c(c1)[C@]1(C)CCN(C)[C@@H]1N2C` [PHYSOSTIGMINE], the Kc in data set [3] turned out to be 33.5 nM. The K3 in data set [4] stood at 0.41 min⁻¹. For the same compound, the K5 in data set [5] worked out at 0.43 h⁻¹.

In data set [3], `CNC(=O)Oc1cccc(CN(C)CCCCCCOc2ccc3c(=O)c4ccccc4oc3c2)c1` came in with a Kc of 6.4 nM. Also, the K3 in data set [4] worked out at 2.3 min⁻¹. For the same compound, the K5 in data set [5] worked out at 0.77 h⁻¹. Besides, the IC50 in data set [1] worked out at 1.4 nM; in data set [2] it was 13.9 nM.
